Results published in ChEMBL document CHEMBL1144425, “Design of benzophenone-containing photoactivatable linear vasopressin antagonists: pharmacological and photoreactive properties” (J Med Chem, 2005).

target: Vasopressin V1a receptor (Homo sapiens, UniProt P37288); test: Binding affinity against human vasopressin V1a receptor expressed in CHO cells; type: cell-based; conditions: not given
In short: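 Competition binding on membranes of CHO cells expressing the human V1a receptor (2 to 3 µg protein). Each compound was tested at 10^-12 to 10^-6 M against a radioiodinated linear antagonist (45-80 pM). Incubation was 1 h at 30 °C in 50 mM Tris, 5 mM MgCl2, pH 7.4, with 1 mg/mL BSA, in triplicate, then GF/C filtration. Data were fitted by nonlinear least-squares regression.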

Chain of Vasopressin V1a receptor (Homo sapiens, UniProt P37288) (P37288 whole entry): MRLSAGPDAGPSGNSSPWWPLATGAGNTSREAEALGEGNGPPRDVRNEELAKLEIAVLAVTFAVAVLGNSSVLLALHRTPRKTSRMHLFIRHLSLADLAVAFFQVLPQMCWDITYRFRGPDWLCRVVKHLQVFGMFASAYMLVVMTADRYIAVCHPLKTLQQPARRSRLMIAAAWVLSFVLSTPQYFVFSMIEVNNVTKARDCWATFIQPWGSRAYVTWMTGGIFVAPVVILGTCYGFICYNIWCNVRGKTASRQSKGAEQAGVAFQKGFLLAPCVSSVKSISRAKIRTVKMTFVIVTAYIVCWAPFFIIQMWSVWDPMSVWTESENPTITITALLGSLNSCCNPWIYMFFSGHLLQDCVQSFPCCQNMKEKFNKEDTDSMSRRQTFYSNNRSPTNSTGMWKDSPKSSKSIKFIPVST

Structure (SMILES) | Ki
NC(=O)CC[C@H](NC(=O)[C@H](Cc1ccccc1)NC(=O)[C@@H](Cc1ccc(C(=O)c2ccccc2)cc1)NC(=O)Cc1ccccc1)C(=O)N[C@@H](CC(N)=O)C(=O)N[C@@H](CCCN=C(N)N)C(=O)N1CCC[C@H]1C(=O)N[C@@H](CCCN=C(N)N)C(=O)N[C@@H](Cc1ccc(O)c(I)c1)C(N)=O | 0.0008 µM
COc1ccc(C[C@@H](NC(=O)c2ccc(C(=O)c3ccccc3)cc2)C(=O)N[C@@H](Cc2ccccc2)C(=O)N[C@@H](CCC(N)=O)C(=O)N[C@@H](CC(N)=O)C(=O)N[C@@H](CCCN=C(N)N)C(=O)N2CCC[C@H]2C(=O)N[C@@H](CCCN=C(N)N)C(=O)N[C@@H](Cc2ccc(O)c(I)c2)C(N)=O)cc1 | 0.018 µM
N=C(N)NCCC[C@H](NC(=O)[C@@H]1CCCN1C(=O)[C@H](CCCNC(=N)N)NC(=O)[C@H](CC(N)=O)NC(=O)[C@H](CCC(N)=O)NC(=O)[C@H](Cc1ccccc1)NC(=O)[C@H](Cc1ccc(C(=O)c2ccccc2)cc1)NC(=O)Cc1ccccc1)C(=O)N[C@@H](Cc1ccc(O)c(I)c1)C(N)=O | 0.0025 µM

same assay, conditions: cho

Structure (SMILES) | Ki
COc1ccc(C[C@@H](NC(=O)CNC(=O)c2ccc(C(=O)c3ccccc3)cc2)C(=O)N[C@@H](Cc2ccccc2)C(=O)N[C@@H](CCC(N)=O)C(=O)N[C@@H](CC(N)=O)C(=O)N[C@@H](CCCCN)C(=O)N2CCC[C@H]2C(=O)N[C@@H](CCCNC(=N)N)C(=O)N[C@@H](Cc2ccc(O)c(I)c2)C(N)=O)cc1 | 0.115 µM
N=C(N)NCCC[C@H](NC(=O)[C@@H]1CCCN1C(=O)[C@H](CCCNC(=N)N)NC(=O)[C@H](CC(N)=O)NC(=O)[C@H](CCC(N)=O)NC(=O)[C@H](Cc1ccccc1)NC(=O)[C@@H](N)Cc1ccc(C(=O)c2ccccc2)cc1)C(=O)N[C@@H](Cc1ccc(O)c(I)c1)C(N)=O | 0.148 µM
CC(=O)N[C@@H](Cc1ccc(C(=O)c2ccccc2)cc1)C(=O)N[C@@H](Cc1ccccc1)C(=O)N[C@@H](CCC(N)=O)C(=O)N[C@@H](CC(N)=O)C(=O)N[C@@H](CCCNC(=N)N)C(=O)N1CCC[C@H]1C(=O)N[C@@H](CCCNC(=N)N)C(=O)N[C@@H](Cc1ccc(O)c(I)c1)C(N)=O | 1.49 µM

The remaining lines, values ahead:

Ki | Structure (SMILES)
0.02 µM | NC(=O)CC[C@H](NC(=O)[C@H](Cc1ccccc1)NC(=O)[C@H](N)Cc1ccc(C(=O)c2ccccc2)cc1)C(=O)N[C@@H](CC(N)=O)C(=O)N[C@@H](CCCN=C(N)N)C(=O)N1CCC[C@H]1C(=O)N[C@@H](CCCN=C(N)N)C(=O)N[C@@H](Cc1ccc(O)c(I)c1)C(N)=O
0.462 µM | COc1ccc(C[C@@H](NC(=O)C(N)Cc2ccc(C(=O)c3ccccc3)cc2)C(=O)N[C@@H](Cc2ccccc2)C(=O)N[C@@H](CCC(N)=O)C(=O)N[C@@H](CC(N)=O)C(=O)N[C@@H](CCCNC(=N)N)C(=O)N2CCC[C@H]2C(=O)N[C@@H](CCCNC(=N)N)C(=O)N[C@@H](Cc2ccc(O)c(I)c2)C(N)=O)cc1 (stereo not given in full)
0.024 µM | CC(=O)N[C@H](Cc1ccc(C(=O)c2ccccc2)cc1)C(=O)N[C@@H](Cc1ccccc1)C(=O)N[C@@H](CCC(N)=O)C(=O)N[C@@H](CC(N)=O)C(=O)N[C@@H](CCCNC(=N)N)C(=O)N1CCC[C@H]1C(=O)N[C@@H](CCCNC(=N)N)C(=O)N[C@@H](Cc1ccc(O)c(I)c1)C(N)=O

target: Vasopressin V1a receptor (Rattus norvegicus, UniProt P30560); test: Binding affinity against rat vasopressin V1a receptor; conditions: not given
Sequence (P30560 whole entry): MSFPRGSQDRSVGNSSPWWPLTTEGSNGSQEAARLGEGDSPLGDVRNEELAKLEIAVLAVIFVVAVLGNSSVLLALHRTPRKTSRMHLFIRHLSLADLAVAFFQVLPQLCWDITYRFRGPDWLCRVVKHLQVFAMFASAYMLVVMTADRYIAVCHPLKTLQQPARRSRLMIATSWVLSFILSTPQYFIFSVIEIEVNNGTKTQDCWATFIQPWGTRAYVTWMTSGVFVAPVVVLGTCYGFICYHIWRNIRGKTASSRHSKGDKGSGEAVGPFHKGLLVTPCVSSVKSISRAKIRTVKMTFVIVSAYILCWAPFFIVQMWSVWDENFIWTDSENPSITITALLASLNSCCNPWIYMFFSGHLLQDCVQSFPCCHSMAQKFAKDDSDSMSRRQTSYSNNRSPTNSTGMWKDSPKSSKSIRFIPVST

Structure (SMILES) | Ki
COc1ccc(C[C@@H](NC(=O)CCCc2ccc(N=[N+]=[N-])cc2)C(=O)N[C@@H](Cc2ccccc2)C(=O)N[C@@H](CCC(N)=O)C(=O)N[C@@H](CC(N)=O)C(=O)N[C@@H](CCCNC(=N)N)C(=O)N2CCC[C@H]2C(=O)N[C@@H](CCCNC(=N)N)C(=O)N[C@@H](Cc2ccc(O)c(I)c2)C(N)=O)cc1 | 0.00018 µM
